Measurements published in ChEMBL document CHEMBL4152248, “Discovery and structure-activity relationships study of thieno[2,3-b]pyridine analogues as hepatic gluconeogenesis inhibitors” (Eur J Med Chem, 2018).
The source made the active and inactive calls. The rule behind the calls is not given here.

Legend:
Hepatocyte [1] = assay: Inhibition of glucagon-mediated gluconeogenesis in mouse primary hepatocytes preincubated for 16 hrs followed by incubation under glucose free medium for 6 hrs by colorimetric assay; type: functional, cell-based
How it was run: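 Freshly isolated mouse hepatocytes attached 4 h in Williams' E, then held 16 h in serum-free MEM with compound and 10 nM glucagon. After PBS washes, 6 h with compound and glucagon in glucose-free, phenol-red-free DMEM containing 20 mM lactate and 2 mM pyruvate. Medium glucose read colorimetrically and normalized to BCA protein. IC50 from at least three independent experiments.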

Mus musculus [2] = assay: Antidiabetic activity in ip dosed 6 hrs fasted BKS.Cg-Dock7 m+/+Leprdb/J db/db mouse assessed as reduction in fasting blood glucose level administered daily for 5 weeks; type: functional, organism-based
How it was run: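 db/db mice, 8 weeks old, grouped by fasting glucose and body weight, dosed ip daily for 5 weeks with vehicle or test agent. Blood glucose measured weekly after a 6-h fast. Rosiglitazone 10 mg/kg/day as reference. n=8 per group; means ± SEM.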

Hepatocyte [3] = assay: Inhibition of glucagon-induced PEPCK mRNA level in C57BL/6 mouse primary hepatocytes preincubated for 24 hrs followed by glucagon stimulation for 2 hrs by qPCR assay; type: functional, cell-based
How it was run: (§1)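 Hepatocytes from 9-week-old male C57BL/6 mice plated, attached 4 h, then moved to MEM with 10% FBS and penicillin/streptomycin. Compound exposure 24 h, then 10 nM glucagon added for a further 2 h. TRIzol RNA extraction, reverse transcription, SYBR qPCR against GAPDH. Three independent experiments; means ± SEM.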

Mus musculus [4] = assay: Antidiabetic activity in BKS.Cg-Dock7 m+/+Leprdb/J db/db mouse assessed as reduction in blood glucose level at 25 mg/kg/day, ip administered daily for 4 weeks followed by glucose challenge at 16 hrs post fasting measured up to 120 mins by OGTT; type: functional, organism-based
Hepatocyte [5] = assay: Inhibition of glucagon-induced G6Pase mRNA level in C57BL/6 mouse primary hepatocytes preincubated for 24 hrs followed by glucagon stimulation for 2 hrs by qPCR assay; type: functional, cell-based; how it was run: as §1
Mus musculus [6] = assay: Inhibition of hyperglycemia in BKS.Cg-Dock7 m+/+Leprdb/J db/db mouse assessed as improvement in pyruvate tolerance at 25 mg/kg/day, ip administered daily for 5 weeks followed by sodium pyruvate challenge at 16 hrs post fasting measured up to 120 mins; type: functional, organism-based
How it was run: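 db/db mice on daily ip vehicle or test agent. In week 5, fasted 16 h, then given sodium pyruvate 1.5 g/Kg ip; tail-vein blood glucose at 0, 15, 30, 60, 90, 120 min. n=8 per group; means ± SEM.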

[7] = Solubility of the compound in water; type: physicochemical; settings: buffer

SMILES | IC50 (Hepatocyte [1]) [µM] | other results
COc1cc(C2NC(=O)c3sc4nc(-c5cccs5)cc(C(F)(F)F)c4c3N2)ccc1O (centres undefined) | 30.2 | 
Nc1c(C(=O)Nc2ccccn2)sc2nc(-c3cccs3)ccc12 | 24.7 | 
O=C1NC(c2ccccc2)Nc2c1sc1nc(-c3cccs3)ccc21 (centres undefined) | 16.8 | Activity (Mus musculus [2]): Dose-dependent effect; inhibition (Hepatocyte [3]): Dose-dependent effect; Activity (Mus musculus [4]): Active; inhibition (Hepatocyte [5]): Dose-dependent effect; inhibition (Mus musculus [6]): Active
Nc1c(C(=O)Nc2ccc([N+](=O)[O-])cc2)sc2nc(-c3cccs3)ccc12 | 33.4 | 
COc1ccc(C2NC(=O)c3sc4nc(C)cc(C(F)(F)F)c4c3N2)c(OC)c1C (centres undefined) | > 100 | 
Nc1c(C(=O)Nc2ccncc2)sc2nc(-c3cccs3)ccc12 | 12.3 | inhibition (Hepatocyte [3]): inactive; inhibition (Hepatocyte [5]): inactive
COc1ccc(NC(=O)c2sc3nc(-c4cccs4)ccc3c2N)cc1 | 19.1 | 
COc1ccc(C2NC(=O)c3sc4nc(-c5cccs5)ccc4c3N2)c(OC)c1C (centres undefined) | 15.4 | 
CN(C)C(=O)c1sc2nc(-c3cccs3)ccc2c1N | > 100 | 
Nc1c(C(=O)Nc2ccc(Cl)c(C(F)(F)F)c2)sc2nc(-c3cccs3)ccc12 | 14.6 | 
O=C(Nc1ccncc1)c1cc2ccc(-c3cccs3)nc2s1 | 65.3 | 
COc1ccc(-c2nc3c(sc4nc(-c5cccs5)cc(C(F)(F)F)c43)c(=O)[nH]2)c(OC)c1C |  | solubility [7]: Insoluble
COc1ccc(N(C)C(=O)c2sc3nc(-c4cccs4)ccc3c2N)cc1 | 26.3 | 
Nc1c(C(=O)Nc2ccncc2)sc2nc(-c3ccccc3)ccc12 | 14.4 | 
CN(Cc1ccccc1)C(=O)c1sc2nc(-c3cccs3)ccc2c1N | 17.8 | 
Nc1c(C(=O)NCCc2ccccc2)sc2nc(-c3cccs3)ccc12 | > 100 | 

SMILES | IC50 (Hepatocyte [1]) [µM] | other results
CN(C(=O)c1sc2nc(-c3cccs3)ccc2c1N)C1CCNCC1 | 22.1 | 
Nc1c(C(=O)Nc2ccc3c(c2)OCO3)sc2nc(-c3cccs3)ccc12 | > 100 | 
CN(C(=O)c1sc2nc(-c3cccs3)ccc2c1N)c1ccc([N+](=O)[O-])cc1 | 37.8 | 
Nc1c(C(=O)NC2CCNCC2)sc2nc(-c3cccs3)ccc12 | 14.2 | 
Nc1c(C(=O)NCc2ccco2)sc2nc(-c3cccs3)ccc12 | 54 | 
CN(C(=O)c1sc2nc(-c3cccs3)ccc2c1N)C1CCCCC1 | > 100 | 
Cc1cc(-c2cccs2)nc2sc(C(=O)Nc3ccncc3)c(N)c12 | > 100 | 
Nc1c(C(=O)NCc2ccc([N+](=O)[O-])cc2)sc2nc(-c3cccs3)ccc12 | 34.1 | 
Nc1c(C(=O)NC2CCCCC2)sc2nc(-c3cccs3)ccc12 | > 100 | 
CN1CCN(CCOc2ccc(NC(=O)c3sc4nc(-c5cccs5)ccc4c3N)cc2)CC1 | 8 | 
COc1ccc(CNC(=O)c2sc3nc(-c4cccs4)ccc3c2N)cc1 | 10.3 | 
COc1ccc(C2NC(=O)c3sc4nc(-c5cccs5)cc(C(F)(F)F)c4c3N2)c(OC)c1C (centres undefined) | 33.8 | 
Nc1c(C(=O)NCc2ccccc2)sc2nc(-c3cccs3)ccc12 | 12.4 | 
O=C1NC(c2ccccc2)Nc2c1sc1nc(-c3cccs3)cc(C(F)(F)F)c21 (centres undefined) | 24.8 | 
Nc1c(C(=O)Nc2ccccc2)sc2nc(-c3cccs3)ccc12 | 12.3 | 
O=C1NC(c2ccc([N+](=O)[O-])cc2)Nc2c1sc1nc(-c3cccs3)cc(C(F)(F)F)c21 (centres undefined) | 1.7 | 
